Active and inactive are the calls of the source. The rule behind the calls is not given here.
Key:
Mus musculus = test: Antiinflammatory activity in CD-1 mouse assessed as reduction in zymosan-induced LTC4 formation in peritoneal cavity at 10 mg/kg, ip preincubated for 30 mins followed by zymosan addition measured after 30 mins by ELISA; type: functional, organism-based
Procedure, shortened: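 CD-1 male mice (6-8 weeks), n=6 per group, given 10 mg/kg i.p. in 2% DMSO/saline vehicle 30 min before i.p. zymosan (500 µL of 2 mg/mL suspension). Peritoneal cavity washed with 3 ml PBS 30 min after zymosan; LTC4 measured in exudate. One-way ANOVA with Bonferroni test.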

Cyclooxygenase [1] = target: T1, Cyclooxygenase (Homo sapiens, UniProt P35354+P23219); test: Modulation of COX1/2-mediated TXB2 level in human M1 macrophages derived from LPS/IFNgamma-polarized human monocyte derived macrophages at 3 uM preincubated for 15 mins followed by Escherichia coli (O6:K2:H1) challenge for 90 mins by LC-MS/MS analysis; type: protein assay; settings: 1.5 h
Procedure, shortened: (§1)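 Monocytes differentiated 6 days with GM-CSF (20 ng/ml) in RPMI/10% FCS, then polarized 48 h with LPS 100 ng/ml plus IFN-γ 20 ng/ml (M1). Cells (2 × 10^6) in PBS with 1 mM CaCl2 pre-incubated 15 min at 37 °C with 3 µM compound or 0.1% DMSO, then E. coli O6:K2:H1 (1:50) for 90 min. Methanol with deuterated standards added; SPE; UPLC-MS/MS; expressed as % of vehicle.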

[2] = target: T2, Prostaglandin E synthase (Homo sapiens) (UniProt O14684); test: Inhibition of mPGES-1 in LPS/IFNgamma-differentiated human M1 macrophages assessed as effect on PGE2 level at 3 uM preincubated for 15 mins followed by Escherichia coli (O6:K2:H1) challenge for 90 mins by LC-MS/MS analysis; design: scale not given: the % may be the effect or the level left; procedure, shortened: as §1
T2 sequence (whole entry): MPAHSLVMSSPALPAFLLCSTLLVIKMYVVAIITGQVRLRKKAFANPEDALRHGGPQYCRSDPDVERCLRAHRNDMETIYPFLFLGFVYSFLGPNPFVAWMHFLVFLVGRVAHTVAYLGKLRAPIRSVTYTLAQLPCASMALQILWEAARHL

[3] = target: T3, Polyunsaturated fatty acid 5-lipoxygenase (Homo sapiens) (UniProt P09917); test: Inhibition of nuclear localization of 5-LO (unknown origin) expressed in HEK293 cells at 10 uM preincubated for 10 mins followed by Ca2+ ionophore A23187 stimulation for 20 mins and measured after 1 hr by DAPI staining-based immunofluorescence microscopic analysis; type: cell-based
T3 sequence (whole entry): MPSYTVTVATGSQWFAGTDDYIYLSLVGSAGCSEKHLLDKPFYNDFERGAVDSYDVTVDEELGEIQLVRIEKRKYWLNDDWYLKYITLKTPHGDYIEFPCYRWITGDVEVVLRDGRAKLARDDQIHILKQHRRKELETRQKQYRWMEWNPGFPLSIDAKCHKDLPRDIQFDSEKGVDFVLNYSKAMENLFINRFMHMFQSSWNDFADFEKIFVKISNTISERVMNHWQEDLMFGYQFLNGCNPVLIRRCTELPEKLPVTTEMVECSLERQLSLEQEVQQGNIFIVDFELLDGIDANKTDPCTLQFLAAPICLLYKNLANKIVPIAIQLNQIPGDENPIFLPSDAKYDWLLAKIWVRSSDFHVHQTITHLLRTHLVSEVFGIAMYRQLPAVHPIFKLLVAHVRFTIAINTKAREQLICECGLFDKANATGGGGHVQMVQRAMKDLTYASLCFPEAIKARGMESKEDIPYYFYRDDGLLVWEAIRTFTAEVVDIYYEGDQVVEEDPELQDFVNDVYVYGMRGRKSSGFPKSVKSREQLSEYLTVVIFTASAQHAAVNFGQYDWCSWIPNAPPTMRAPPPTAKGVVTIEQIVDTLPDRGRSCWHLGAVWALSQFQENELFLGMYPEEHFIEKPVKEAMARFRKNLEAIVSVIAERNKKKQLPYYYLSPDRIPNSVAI
Procedure, shortened: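 HEK293 cells stably expressing 5-LO and FLAP, on poly-L-lysine coverslips, pre-incubated 10 min with 10 µM compound or 0.1% DMSO, then stimulated with 2.5 µM A23187 for 20 min at 37 °C. After fixation and permeabilization, stained with anti-5-LO and anti-FLAP antibodies and fluorescent secondaries; imaged by immunofluorescence microscopy, 100 cells from three experiments.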

[4] = target: T4, Polyunsaturated fatty acid 5-lipoxygenase (Homo sapiens, UniProt P09917); test: Inhibition of recombinant human 5-LO expressed in Escherichia coli BL21 (DE3) using arachidonic acid as substrate preincubated for 10 mins followed by CaCl2 and substrate addition measured after 10 mins by RP-HPLC analysis
T4 sequence (P09917 whole entry): T3 sequence (whole entry)
Procedure, shortened: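 Human recombinant 5-LO from E. coli BL21(DE3), ATP-agarose semi-purified (0.5 µg/ml), pre-incubated with compound or 0.1% DMSO at 4 °C. It was pre-warmed 30 s at 37 °C, then started with 2 mM CaCl2 plus 20 µM AA. Stopped after 10 min with ice-cold methanol; products by RP-HPLC. Residual activity at 10 µM; IC50 from 4-5 concentrations; n=3-4.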

Homo sapiens [5] = organism: Homo sapiens; test: Modulation of LO-mediated RvD2 level in human M2 macrophages derived from IL4-polarized human monocyte derived macrophages at 3 uM preincubated for 15 mins followed by Escherichia coli (O6:K2:H1) challenge for 90 mins by LC-MS/MS analysis
Procedure, shortened: (§2)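 Monocytes differentiated 6 days with M-CSF (20 ng/ml), then polarized 48 h with IL-4 20 ng/ml (M2). Cells (2 × 10^6) in PBS/1 mM CaCl2 pre-incubated 15 min at 37 °C with 3 µM compound or 0.1% DMSO, then challenged with E. coli O6:K2:H1 (1:50) for 90 min. Lipid mediators extracted by SPE with deuterated internal standards and quantified by UPLC-MS/MS as % of vehicle.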

Cyclooxygenase [6] = target: T1, Cyclooxygenase; test: Modulation of COX1/2-mediated 11-HEPE level in human M2 macrophages derived from IL4-polarized human monocyte derived macrophages at 3 uM preincubated for 15 mins followed by Escherichia coli (O6:K2:H1) challenge for 90 mins by LC-MS/MS analysis; type: ADME; settings: 1.5 h; procedure, shortened: as §2
Homo sapiens [7] = organism: Homo sapiens; test: Modulation of LO-mediated RvD5 level in human M2 macrophages derived from IL4-polarized human monocyte derived macrophages at 3 uM preincubated for 15 mins followed by Escherichia coli (O6:K2:H1) challenge for 90 mins by LC-MS/MS analysis; procedure, shortened: as §2

O=C(O)c1ccc(N(Cc2cccc(OCc3ccccc3)c2)S(=O)(=O)c2ccc(-c3ccccc3)cc2)cc1
Activity (Mus musculus): Active
Activity (Cyclooxygenase [1]): 92%
Activity [2]: 72%
inhibition [3]: inactive
IC50 [4]: 2.3 µM
Activity (Homo sapiens [5]): 128%
Activity (Cyclooxygenase [6]): 107%
Activity (Homo sapiens [7]): 134%
